Entries after “also recorded” stand apart in the source; their conditions may differ.
Tests used:
[1] = tested on: ATCC 25923; settings: for Fold Change: MIC of antibiotic, alone vs with surfactin; for FICI: antibiotic + surfactin
[2] = tested on: SA 452; settings: for Fold Change: MIC of antibiotic, alone vs with surfactin; for FICI: antibiotic + surfactin
[3] = tested on: S. aureus (ATCC 25923 and MRSA SA 452); assay: Checkerboard assay, both strains; type: cell-based; settings: for Conversion of resistance to sensitivity by surfactin: addition of at least 64 μg/mL of surfactin, ATCC 25923 and MRSA; for Interaction with surfactin (in words): S. aureus (ATCC 25923 and MRSA)
[4] = tested on: S. aureus (ATCC 25923 and MRSA SA 452); assay: Mutant prevention / resistance selection, both strains; type: cell-based; settings: combination of oxacillin and surfactin
Summary of the method: (§1)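 Strains were grown 24 h in MH broth, centrifuged at 4000×g for 10 min and resuspended to 1×1010 CFU/mL. […] MPC was the lowest concentration preventing colonies. MPC/MIC ratio defined the mutant selection window.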

[5] = tested on: SA 452; assay: Mutant prevention concentration, SA 452; type: cell-based, S. aureus
[6] = tested on: ATCC 25923; assay: Mutant prevention concentration, ATCC 25923; type: cell-based, S. aureus
Summary of the method: as §1

Q: How did the “Fold Change” value [1] turn out when `CC1(C)S[C@@H]2[C@H](NC(=O)[C@H](N)c3ccccc3)C(=O)N2[C@H]1C(=O)O` [Ampicillin] was run?
A: Its value is 8.

Q: What about the “Interaction with surfactin (in words)” value [1] of the same compound?
A: Its value is “synergistic effects”.

Q: And the “Fold Change” value [2]?
A: Its value is 128.

Q: What about the FICI [2] of the same compound?
A: Its FICI is 0.133.

Q: And the “Interaction with surfactin (in words)” value [2]?
A: The value was “significantly synergistic effects”.

Q: And the “Conversion of resistance to sensitivity by surfactin” value [3]?
A: Its value is “converted them to sensitivity”.

Q: And the “Interaction with surfactin (in words)” value [3]?
A: Its value is “synergies; also recorded: synergistic effects”.

Q: How did the FICI [2] turn out when `O=C(O)c1cn(C2CC2)c2cc(N3CCNCC3)c(F)cc2c1=O` [Ciprofloxacin] was run?
A: The FICI was 2.

Q: Which FICI [2] does the source give for `CC[C@H]1OC(=O)[C@H](C)[C@@H](O[C@H]2C[C@@](C)(OC)[C@@H](O)[C@H](C)O2)[C@H](C)[C@@H](O[C@@H]2O[C@H](C)C[C@H](N(C)C)[C@H]2O)[C@](C)(O)C[C@@H](C)C(=O)[C@H](C)[C@@H](O)[C@]1(C)O` [Erythromycin] here?
A: Its FICI is 2.

Q: Which results are given for `CNC(C)C1CCC(N)C(OC2C(N)CC(N)C(OC3OCC(C)(O)C(NC)C3O)C2O)O1` (stereo not drawn) [Gentamicin]?
A: FICI [2]: 0.25; Interaction with surfactin (in words) [2]: significantly synergistic effects

Q: Which results are given for `Cc1onc(-c2ccccc2)c1C(=O)N[C@@H]1C(=O)N2[C@@H]1SC(C)(C)[C@@H]2C(=O)O` [Oxacillin]?
A: Mutant selection window (MSW), in words [4]: narrowed the MSW for oxacillin against MRSA; Fold Change [1]: 8; FICI [1]: 0.25; Interaction with surfactin (in words) [1]: synergistic effects; FICI [2]: 0.156; Interaction with surfactin (in words) [2]: significantly synergistic effects; Conversion of resistance to sensitivity by surfactin [3]: converted them to sensitivity; Interaction with surfactin (in words) [3]: synergies; also recorded: synergistic effects; MIC/MPC ([5]; oxacillin alone, SA 452): >32; MIC ([5]; oxacillin alone, SA 452, unit not in table): 8; Decrease of MPC/MIC value ([5]; with surfactin vs oxacillin alone, MRSA): ≥ 2 fold; MIC/MPC (text: MPC/MIC ratio) ([6]; oxacillin alone): 32; MIC ([6]; oxacillin alone, unit not in table): 0.5; Decrease of MPC/MIC value ([6]; with 64 μg/mL of surfactin vs oxacillin alone): 8 fold

Q: For `CN(C)[C@@H]1C(O)=C(C(N)=O)C(=O)[C@@]2(O)C(O)=C3C(=O)c4c(O)cccc4[C@@](C)(O)[C@H]3C[C@@H]12` [Tetracycline], which “Fold Change” value [1] is on record?
A: Its value is 16.

Q: And the FICI [1]?
A: Its FICI is 0.188.

Q: And the “Interaction with surfactin (in words)” value [1]?
A: Its value is “synergistic effects”.

Q: What about the “Fold Change” value [2] of the same compound?
A: The value was 128.

Q: And the FICI [2]?
A: The FICI was 0.133.

Q: What about the “Interaction with surfactin (in words)” value [2] of the same compound?
A: Its value is “significantly synergistic effects”.

Q: What about the “Conversion of resistance to sensitivity by surfactin” value [3] of the same compound?
A: The value was “converted them to sensitivity”.

Q: And the “Interaction with surfactin (in words)” value [3]?
A: The value was “synergies; also recorded: synergistic effects”.
